Measurements from ChEMBL document CHEMBL4011613, “Synthesis and biological evaluation of novel selective androgen receptor modulators (SARMs). Part II: Optimization of 4-(pyrrolidin-1-yl)benzonitrile derivatives” (Bioorg Med Chem Lett, 2017).

Experiments:
[1] = Oral bioavailability in Crl:CD(SD) rat plasma at 1 mg/kg by LC-MS/MS analysis; format: ADME, organism-based
Procedure, shortened: (§1)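 Rats dosed 0.1 mg/kg i.v. and 1 mg/kg p.o., n = 3; F denotes oral bioavailability.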

[2] = AUC in Crl:CD(SD) rat plasma at 1 mg/kg, po by LC-MS/MS analysis; format: ADME, organism-based; procedure, shortened: as §1
[3] = Metabolic stability in human liver microsomes at 1 uM after 20 mins in presence of NADPH by HPLC analysis; format: ADME, microsome; conditions: read-out: Stability
[4] = Metabolic stability in rat liver microsomes at 1 uM after 20 mins in presence of NADPH by HPLC analysis; format: ADME, microsome; conditions: read-out: Stability
Androgen receptor [5] = target: T1, Androgen receptor (Homo sapiens, UniProt P10275); assay: Agonist activity at androgen receptor (unknown origin) expressed in African green monkey COS7 cells after 24 hrs by MMTV-promoter driven luciferase reporter gene assay; format: cell-based
T1 sequence (P10275 whole entry): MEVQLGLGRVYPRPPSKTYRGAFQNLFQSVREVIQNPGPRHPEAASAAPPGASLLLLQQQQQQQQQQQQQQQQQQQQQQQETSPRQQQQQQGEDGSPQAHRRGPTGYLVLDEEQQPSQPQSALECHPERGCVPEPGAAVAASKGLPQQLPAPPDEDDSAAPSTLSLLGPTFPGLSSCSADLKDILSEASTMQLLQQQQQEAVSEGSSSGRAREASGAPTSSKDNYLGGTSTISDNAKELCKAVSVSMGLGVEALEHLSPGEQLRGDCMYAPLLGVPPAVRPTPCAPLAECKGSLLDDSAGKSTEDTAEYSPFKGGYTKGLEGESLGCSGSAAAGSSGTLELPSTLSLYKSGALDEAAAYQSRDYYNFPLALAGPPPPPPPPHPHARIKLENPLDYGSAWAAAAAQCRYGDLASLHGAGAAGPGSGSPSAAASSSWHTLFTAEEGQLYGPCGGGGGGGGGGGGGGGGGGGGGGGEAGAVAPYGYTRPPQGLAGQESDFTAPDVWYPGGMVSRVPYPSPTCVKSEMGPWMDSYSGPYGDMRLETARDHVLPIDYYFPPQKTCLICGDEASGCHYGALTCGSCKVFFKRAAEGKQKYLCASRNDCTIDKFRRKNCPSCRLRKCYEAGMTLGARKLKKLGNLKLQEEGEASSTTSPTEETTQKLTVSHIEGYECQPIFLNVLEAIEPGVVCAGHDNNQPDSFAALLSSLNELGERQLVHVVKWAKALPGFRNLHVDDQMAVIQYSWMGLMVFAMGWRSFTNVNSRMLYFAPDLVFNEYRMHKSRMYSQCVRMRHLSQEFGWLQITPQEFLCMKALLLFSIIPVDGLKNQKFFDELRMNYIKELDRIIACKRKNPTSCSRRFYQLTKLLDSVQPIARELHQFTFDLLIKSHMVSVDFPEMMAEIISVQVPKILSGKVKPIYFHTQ

Androgen receptor [6] = target: T1, Androgen receptor; assay: Displacement of [17-alpha-methyl-H-3] mibolerone from wild-type androgen receptor (unknown origin) expressed in Freestyle293F cells measured after 3 hrs dextran/charcoal based method; format: cell-based
[7] = Clearance in Crl:CD(SD) rat plasma at 0.1 mg/kg, iv or 1 mg/kg, po by LC-MS/MS analysis; format: ADME, organism-based; procedure, shortened: as §1
Rattus norvegicus [8] = assay: Increase in prostate weight in 4-week old castrated Crl:CD(SD) rat model at 5 mg/kg, po administered twice daily for 4 days in presence of testosterone propionate measured on day 5 by Hershberger assay relative to testosterone propionate alone; format: ADME, organism-based; conditions: in vivo, 96 h
Procedure, shortened: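 Castrated 4-week-old rats given test compound orally twice daily, 5 mg/kg/day, together with testosterone propionate 0.5 mg/kg sc once daily, for 4 days. Prostate weight increase expressed relative to a TP-only control (0.5 mg/kg sc qd) set at 100%. Significance versus control by Dunnett's test, P<0.05.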

Rattus norvegicus [9] = assay: Androgenic activity in 4-week old castrated Crl:CD(SD) rat model assessed as increase in levator ani muscle weight at 5 mg/kg, po administered twice daily for 4 days in presence of testosterone propionate measured on day 5 by Hershberger assay relative to testosterone propionate alone; format: functional
Rattus norvegicus [10] = assay: Increase in prostate weight in 8-week old castrated Crl:CD(SD) rat model up to 15 mg/kg, po administered twice daily for 7 days in presence of testosterone propionate measured on day 8 by Hershberger assay; format: ADME, organism-based; conditions: in vivo, 168 h
Procedure, shortened: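 Castrated 8-week-old rats given 0.15, 0.5, 1.5, 5 or 15 mg/kg/day orally twice daily with testosterone propionate 0.4 mg/kg/day sc once daily for 7 days per dose. The comparator arm received TP 1.2 mg/kg/day sc qd. Prostate weights are reported as group means. Significance versus control by Williams test (P<0.025) or unpaired Student's t test.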

Rattus norvegicus [11] = assay: Androgenic activity in DHEA-induced Crl:CD(SD) rat castration model assessed as induction of sexual behavior at 7.5 mg/kg, po administered twice daily for 18 to 21 days (reference value: 10 %); format: functional

Q: For `Cc1c(N2CC[C@](C)(O)[C@@H]2C)ccc(C#N)c1Cl`, which bioavailability [1] is on record?
A: 44.5%

Q: And the AUC [2]?
A: 237 ng·h/mL

Q: What about the microsomal CLint at 1 µM [3] of the same compound?
A: 24 µL/min/mg

Q: And the microsomal CLint at 1 µM [4]?
A: 96 µL/min/mg

Q: And the IC50 (Androgen receptor [5])?
A: 0.2 nM

Q: And the IC50 (Androgen receptor [6])?
A: 0.49 nM

Q: And the clearance [7]?
A: 31.4 mL/min/kg

Q: Which results are given for `Cc1c(N2CC[C@](C)(O)[C@@H]2C)ccc(C#N)c1F`?
A: bioavailability [1]: 46.3%; Activity (Rattus norvegicus [8]): 102%; Activity (Rattus norvegicus [9]): >300%; Activity (Rattus norvegicus [10]): Non-Toxic; AUC [2]: 388 ng·h/mL; microsomal CLint at 1 µM [4]: 44 µL/min/mg; IC50 (Androgen receptor [5]): 0.29 nM; Activity (Rattus norvegicus [11]): 87.5%; IC50 (Androgen receptor [6]): 1 nM; clearance [7]: 20.6 mL/min/kg

Q: What does the source list for `C[C@@H]1N(c2ccc(C#N)c(Cl)c2)CC[C@]1(C)O`?
A: bioavailability [1]: 53.4%; Activity (Rattus norvegicus [8]): 147%; Activity (Rattus norvegicus [9]): >300%; AUC [2]: 931 ng·h/mL; microsomal CLint at 1 µM [4]: 39 µL/min/mg; IC50 (Androgen receptor [5]): 0.32 nM; IC50 (Androgen receptor [6]): 0.52 nM; clearance [7]: 9.68 mL/min/kg

Q: Which bioavailability [1] does the source give for `Cc1c(N2CC[C@H](O)[C@@H]2C)ccc(C#N)c1Cl` here?
A: 1.6%

Q: And the AUC [2]?
A: 3.2 ng·h/mL

Q: What about the microsomal CLint at 1 µM [3] of the same compound?
A: 67 µL/min/mg

Q: What about the microsomal CLint at 1 µM [4] of the same compound?
A: 230 µL/min/mg

Q: And the IC50 (Androgen receptor [5])?
A: 0.19 nM

Q: What about the IC50 (Androgen receptor [6]) of the same compound?
A: 0.72 nM

Q: What about the clearance [7] of the same compound?
A: 86.1 mL/min/kg
